Experimental data from ChEMBL document CHEMBL5131470, “Structure-activity and structure-property relationship studies of spirocyclic chromanes with antimalarial activity” (Bioorg Med Chem, 2022).
Converted amounts (≈) assume the structure as drawn.

Columns and labels:
[1] = system: Plasmodium falciparum; test: Antimalarial activity against chloroquine-resistant Plasmodium falciparum Dd2 assessed as inhibition of parasite growth incubated for 72 hrs by SYBR green I-based DNA quantification assay; format: functional, organism-based; conditions: Dd2, 72 h
[2] = Cytotoxicity against human HepG2 cells assessed as reduction in cell viability incubated for 48 hrs by MTS assay; format: toxicity, cell-based
In short: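 HepG2 human hepatoma cells were seeded at 2,500 cells/well in 384-well plates and incubated 24 h. Serial compound dilutions (0–40 μM range) were added, then cells were incubated a further 48 h.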

[3] = Selectivity index, ratio of EC50 for cytotoxicity against human HepG2 cells to EC50 for antimalarial activity against chloroquine-resistant Plasmodium falciparum Dd2; format: toxicity, cell-based; conditions: read-out: Ratio EC50
In short: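 Human HepG2 hepatoma cells were seeded at 2,500 cells/well and grown 24 h. Serial dilutions of compound (0–40 μM) were then added for another 48 h. […] SI = EC50(HepG2)/EC50(Dd2).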

[4] = Octanol-water distribution coefficient, logD of the compound at pH 7.4 by HPLC-based analysis; format: physicochemical
[5] = Aqueous solubility of the compound at pH 2 by HPLC analysis; format: physicochemical; conditions: aqueous solution
In short: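 Aqueous solubility was measured at pH 2.0 with an in-house HPLC assay. Values are reported as bins: ≤10 μM, 10–20 μM, 20–40 μM, 40–80 μM and ≥80 μM.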

[6] = Octanol-water distribution coefficient, logD of the compound at pH 3 by HPLC-based analysis; format: physicochemical
[7] = Aqueous solubility of the compound at pH 6.5; conditions: aqueous solution

| SMILES | EC50 [1] [nM] | EC50 at 48 h [2] [nM] | selectivity ratio [3] | logD [4] | solubility [5] [µM] | logD [6] | solubility [7] [µM] |
| --- | --- | --- | --- | --- | --- | --- | --- |
| O[C@H](CN1CCC2(CC1)C[C@@H](O)c1ccc3ccccc3c1O2)c1ccc(F)c(F)c1 | > 2500 | 17000 | < 7 |  |  |  |  |
| C1=CC2(CCNCC2)Oc2c1ccc1ccccc21 | 490 | > 20000 | > 45.6 |  |  |  |  |
| O[C@@H]1CC2(CCN(C[C@H](O)c3ccc(F)c(F)c3)CC2)Oc2c1ccc1ccccc21 | 1060 | 17000 | 16 |  |  |  |  |
| CCN1CCC2(CCc3ccc4c(c3O2)CCCC4)CC1 | > 2500 | 5000 | < 1 |  |  |  |  |
| c1ccc2c3c(ccc2c1)CCC1(CCN(CCC2CCCCC2)CC1)O3 | 1470 | 2000 | 1.1 | 4.74 | 40 (≈ 14.5 µg/mL) |  |  |
| O[C@@H](CN1CCC2(CC1)C[C@H](O)c1ccc3ccccc3c1O2)c1ccc(F)c(F)c1 | 1290 | > 20000 | > 15 |  |  |  |  |
| O=C1C[C@@]2(CCCNC2)Oc2c1ccc1ccccc21 | 630 | 5000 | 9 |  |  |  |  |
| O=C1C[C@@]2(CCCN(CCc3ccc(F)c(F)c3)C2)Oc2c1ccc1ccccc21 | 330 | 14000 | 34.2 |  |  |  |  |
| c1ccc(CN2CCC3(CCc4ccc5ccccc5c4O3)CC2)cc1 | > 2500 | > 20000 | 4 |  |  |  |  |
| CCN1CCC[C@@]2(CC(O)c3ccc4ccccc4c3O2)C1 (stereo partly specified) | 630 | > 20000 | > 28.8 |  |  |  |  |
| Fc1ccc(CCN2CCC3(C=Cc4ccc5ccccc5c4O3)CC2)cc1F | 1980 | 13000 | 7.2 |  |  |  |  |
| O=C1CC2(CCN(CCCc3ccccc3)CC2)Oc2c1ccc1ccccc21 | 480 | > 20000 | > 36.5 |  |  |  |  |
| OC1CC2(CCN(CCc3ccc(F)c(F)c3)CC2)Oc2c1ccc1ccccc21 (stereo unspecified) | 530 | > 20000 | > 32.5 | 3.15 | ≥ 80 | 2.62 | ≥ 80 |
| O=C1CC2(CCN(CCc3ccccc3)CC2)Oc2c1ccc1ccccc21 | 530 | 8000 | 14 |  |  |  |  |
| c1ccc(CCCN2CCC3(CCc4ccc5ccccc5c4O3)CC2)cc1 | 1410 | > 20000 | > 45.6 |  |  |  |  |
| O=C(CN1CCC2(CCc3ccc4ccccc4c3O2)CC1)c1ccc(F)c(F)c1 | > 2500 | > 20000 |  |  | 20 (≈ 8.15 µg/mL) |  | 20 (≈ 8.15 µg/mL) |
| O=C1CC2(CCN(C(=O)Cc3ccc(F)c(F)c3)CC2)Oc2c1ccc1ccccc21 | > 2500 | 18000 | < 3.6 | 4.03 |  | 4 | ≤ 10 |
| O=C1CC2(CCN(CC(O)c3ccc(F)c(F)c3)CC2)Oc2c1ccc1ccccc21 (stereo unspecified) | 850 | > 20000 | > 6.1 | 4.51 | ≥ 80 | 2.79 | ≤ 10 |
| OC1CC2(CCN(CCCc3ccccc3)CC2)Oc2c1ccc1ccccc21 (stereo unspecified) | 650 | 1000 | 2 |  |  |  |  |
| Fc1ccc(CCN2CCC3(CCc4ccc5ccccc5c4O3)CC2)cc1F | 1910 | > 20000 | 4 | 4.51 | 20 (≈ 7.87 µg/mL) | 3.29 |  |
| CCN1CCC2(CCc3ccc4ccccc4c3O2)CC1 | 550 | > 20000 | > 52.1 | 2.88 | ≤ 10 | 2.17 | ≤ 10 |
| c1ccc(CCN2CCC3(CCc4ccc5ccccc5c4O3)CC2)cc1 | 2060 | > 20000 | > 9.6 |  |  |  |  |

| SMILES | EC50 [1] [nM] | EC50 at 48 h [2] [nM] | selectivity ratio [3] | logD [4] | solubility [5] [µM] | logD [6] | solubility [7] [µM] |
| --- | --- | --- | --- | --- | --- | --- | --- |
| O=C(CN1CCC2(CC1)CC(=O)c1ccc3ccccc3c1O2)c1ccc(F)c(F)c1 | 1300 | 4000 | 2.7 | 1.82 | 40 (≈ 16.9 µg/mL) | 1.52 | 40 (≈ 16.9 µg/mL) |
| CCN1CCC2(C=Cc3ccc4ccccc4c3O2)CC1 | 1140 | 12000 | 9.7 |  |  |  |  |
| O=C1CC2(CCNCC2)Oc2c1ccc1ccccc21 | 2270 | 7000 | 3.2 | 1.78 | ≥ 80 | 1.48 | ≥ 80 |
| OC1C[C@@]2(CCCN(CCc3ccc(F)c(F)c3)C2)Oc2c1ccc1ccccc21 (stereo partly specified) | 610 | > 20000 | > 34.5 |  |  |  |  |
| O=C1C[C@]2(CCCN(CCc3ccc(F)c(F)c3)C2)Oc2c1ccc1ccccc21 | 1840 | 10000 | 5.8 |  |  |  |  |
| OC(CN1CCC2(CC1)CC(O)c1ccc3ccccc3c1O2)c1ccc(Cl)c(Cl)c1 (stereo unspecified) | 1840 |  |  |  |  |  |  |
| OC1CC2(CCN(CCc3ccccc3)CC2)Oc2c1ccc1ccccc21 (stereo unspecified) | 320 | > 20000 | > 68.9 |  |  |  |  |
| O=C1CC2(CCN(CC(O)c3ccc(Cl)c(Cl)c3)CC2)Oc2c1ccc1ccccc21 (stereo unspecified) | > 2500 |  |  |  |  |  |  |
| O=C(Cc1ccc(F)c(F)c1)N1CCC2(CC1)CC(O)c1ccc3ccccc3c1O2 (stereo unspecified) | > 2500 | 5000 | < 1 | 2.46 |  | 2.04 |  |
| c1cc2c(c3c1CCCC3)OC1(CCNCC1)CC2 | > 2500 | > 20000 | 4 |  |  |  |  |
| O=C(Cc1ccc(F)c(F)c1)N1CCC2(CCc3ccc4ccccc4c3O2)CC1 | > 2500 | 5000 | < 1 | 4.04 |  | 4.02 |  |
| O[C@H](CN1CCC2(CC1)C[C@H](O)c1ccc3ccccc3c1O2)c1ccc(F)c(F)c1 | 1790 | > 20000 | 11 |  |  |  |  |
| CCN1CCC[C@]2(CC(=O)c3ccc4ccccc4c3O2)C1 | > 2500 | 5000 | 1.3 |  |  |  |  |
| OC1C[C@]2(CCCN(CCc3ccc(F)c(F)c3)C2)Oc2c1ccc1ccccc21 (stereo partly specified) | > 2500 | 6000 | 1.9 |  |  |  |  |
| O=C1CC2(CCN(Cc3ccccc3)CC2)Oc2c1ccc1ccccc21 | > 2500 | 11000 | 4 |  |  |  |  |
| O=C1C[C@]2(CCCNC2)Oc2c1ccc1ccccc21 | 1200 | 4000 | 2.4 |  |  |  |  |
| O=C1CC2(CCN(CCc3ccc(Cl)c(Cl)c3)CC2)Oc2c1ccc1ccccc21 | > 2500 |  |  |  |  |  |  |
| CCN1CCC[C@@]2(CC(=O)c3ccc4ccccc4c3O2)C1 | > 2500 | 8000 | < 1.6 |  |  |  |  |
| OC1CC2(CCN(Cc3ccccc3)CC2)Oc2c1ccc1ccccc21 (stereo unspecified) | 930 | 6000 | 5.7 |  |  |  |  |
| Fc1ccc(CCN2CCC3(CCc4ccc5c(c4O3)CCCC5)CC2)cc1F | > 2500 | > 20000 | 4 |  |  |  |  |
| CCN1CCC[C@]2(CC(O)c3ccc4ccccc4c3O2)C1 (stereo partly specified) | > 2500 | > 20000 | > 7.6 |  |  |  |  |
